Hits are enriched below; roughly 2.5% of the tested compounds scored in any of these assays.
NR2E3 ag-1: agonists of human nuclear receptor NR2E3; inhibition of corepressor binding, % at 4.78 µM; GST-NR2E3/biotin-RetCOR TR-FRET, 1536-well; 0.12% of 320,000 active; Q9Y5X4;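 active = percent inhibition above the cutoff of mean plus 3 SD of all tested compounds, set per screening campaign, cut at about 20% in these data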;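 note: 0% = DMSO wells and 100% = biotin wells as full block of FRET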
Target sequence (Q9Y5X4 whole entry, looked up): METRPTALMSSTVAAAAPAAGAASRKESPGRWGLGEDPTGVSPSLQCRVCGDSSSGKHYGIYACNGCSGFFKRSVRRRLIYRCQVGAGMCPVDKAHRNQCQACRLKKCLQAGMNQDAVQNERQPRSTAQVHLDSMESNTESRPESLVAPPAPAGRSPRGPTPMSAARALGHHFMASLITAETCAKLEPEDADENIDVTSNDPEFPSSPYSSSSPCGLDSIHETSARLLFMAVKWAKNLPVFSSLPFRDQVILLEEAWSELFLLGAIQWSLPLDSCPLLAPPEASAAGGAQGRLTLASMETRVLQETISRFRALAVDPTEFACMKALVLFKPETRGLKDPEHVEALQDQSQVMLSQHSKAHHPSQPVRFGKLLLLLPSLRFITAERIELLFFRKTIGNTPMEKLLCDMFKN
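Material – GST-tagged NR2E3 plus biotinylated RetCOR corepressor · Quantity – NR2E3 fusion 1.35 nM · Times – 5 h incubation at 4 °C · Medium – pH 7.5 Tris-based buffer · Technique – TR-FRET, Eu(K)-anti-GST donor, streptavidin-D2 acceptor, ex 340, em 617/671 nm · Benchmarks – high control biotin, low control 0.6% DMSO · Format – 1536-well plates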
MsrA inhibitor: bovine MsrA inhibition | AID 651718 | purified bovine MsrA, absorbance read-out | 0.75% of 360,000 active | inhibition, % at 15.5 µM;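 note: 0% = vehicle wells with enzyme and 100% = reference inhibitor wells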
NadD inh: blocks S. aureus nicotinate mononucleotide adenylyltransferase | purified NadD enzyme, colorimetric absorbance read-out | inhibition, % at 20 µM | 0.78% of 360,000 active | AID 602399; in the data active = inhibition above about 26%
MsrA act: activates bovine MsrA enzyme | purified bovine MsrA, absorbance read-out | activation, % at 10.6 µM | 0.3% of 360,000 active | AID 602163; in the data active = activation above about 7.5%;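 note: 0% = vehicle and 100% = reference activator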
NR2E3 ag-2: activates human NR2E3 receptor. inhibition of corepressor binding, % at 3.98 µM. AID 602229. 0.35% of 360,000 active. CHO-S Gal4-NCOR/VP16-NR2E3 two-hybrid, luciferase;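 active = inhibition above the mean of all tested compounds plus 3 SD, cut at about 70% in these data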;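 note: 0% = DMSO with NR2E3 transfected cells and 100% = cells lacking NR2E3 construct; higher means lower luciferase signal from less NR2E3 corepressor binding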
GalR3 antagonist: antagonists of human GalR3. inhibition, % at 3 µM. AID 651719. HEK293 GalR3-CNG cAMP membrane potential fluorescence; galR3 body fused to GalR1 C-terminus. 0.44% of 360,000 active;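 active = inhibition above the screen-wide average plus 3 SD, cut at about 13% in these data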;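 note: forskolin and galanin both at EC90 stimulate the cells; cAMP rise reported by CNG channel membrane potential dye signal; 0% = forskolin plus galanin with DMSO and 100% = forskolin alone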
MsrA conf: bovine MsrA inhibition, confirmed; 41% of 2,300 active; AID 651822; shares compounds with MsrA inhibitor; purified bovine MsrA, absorbance read-out; inhibition, % at 15.5 µM;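 note: coupled to thioredoxin reductase with NADPH and selenocystamine and DMSO as substrate; 0% = vehicle only and 100% = full effect of reference inhibitor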
An asterisk follows results filed as active; · = not tested or not shown. Cut-off read from the data, not from the text of the source, unless noted: active = inhibition above about 4.5%; inactive = the rest.

SMILES	NR2E3 ag-1	MsrA inhibitor	NadD inh	MsrA act	NR2E3 ag-2	GalR3 antagonist	MsrA conf
COc1cccc(/C=N/NC(=O)c2ccc3nc[nH]c3c2)c1O	-1	2	0	-2	-7	-3	·
O=C(CN1C(=O)S/C(=C\c2cccs2)C1=O)Nc1ccc(C(=O)O)c(O)c1	0	5.3*	-8	-5	5	-8	6.0*
Cc1cc(OCC(=O)N(C)C2CCCCC2)cc(C)c1Cl	4	0	-6	-2	-56	-8	·
O=C(O)CCNC(=O)/C(=C\C=C\c1ccccc1)NC(=O)c1ccccc1	-2	6.8*	2	-6	-6	-4	4
COc1ccc(C2=NS(=O)(=O)N(C)C(C(=O)NCc3ccccn3)=C2)cc1	1	4.7*	-1	-1	-14	1	3
CCn1ncc(C2=NOC(C(=O)NCc3ccc(OC)cc3)C2)c1C (stereo not given)	1	1	2	-3	-6	-4	·
O=C(Nc1ccc2nc(-c3cccs3)[nH]c2c1)c1ccco1	3	4.7*	0	-5	-78	-2	3
CCCCSc1nc2sc3c(c2c(=O)n1-c1ccc(OC)cc1)CCN(C)C3	·	0	11	-3	-33	-6	·
N#Cc1cc(C#N)c(N2CCN(c3ccccn3)CC2)nc1N	6	4.7*	-3	-2	-75	-5	3
O=C(CN1C(=O)S/C(=C\c2cccs2)C1=O)Nc1ccc(O)c(C(=O)O)c1	-1	5.3*	-2	-4	-4	0	5.8*
CCCCCc1c(-c2cccc(OC)c2)ncn1CCc1ccccc1OC	·	21*	-3	-2	-9	-9	18*
COc1ccc(Cl)cc1C(=O)OCC(=O)N(C)CC(=O)Nc1ccc(F)cc1	-2	-1	3	-3	9	-5	·
COc1ccc2oc(-c3ccco3)cc(=O)c2c1	0	3	-2	-2	-99	1	·
NC(=O)N\N=C/C=C/C=C/c1ccc(F)cc1	-5	5.2*	-7	-8	-18	-6	3
O=C1CSC(=S)N1N=Cc1c(O)ccc2ccccc12	·	1	34*	2	-23	-3	·
O=S(=O)(c1ccccc1)N1CCC(Oc2ccc(-n3cnnn3)cc2)CC1	1	3	-6	-3	3	2	·
COc1cc(C)c(/C=C/C(C)=C/C=C/C(C)=C/C(=O)O)c(C)c1C	4	4.7*	14	-7	-17	·	4
O=C(NCc1ccc2c(c1)OCO2)C1CCCN1C(=O)Nc1ccccc1 (stereo not given)	-2	1	5	-2	10	-9	·
Cc1cc(C)c(C#N)c(SCc2nnc(-c3ccccc3[N+](=O)[O-])o2)n1	3	2	-3	-2	-96	9	·
O=C(CCN1C(=O)/C(=C\c2cccs2)SC1=S)Nc1ccc(C(=O)O)cc1	1	0	7	-4	-10	-2	·
O=c1oc2ccccc2c2[nH]ccc12	2	1	2	-8	-19	-1	·
COc1ccc(/C=C/C(=O)C2(O)CCCCC2)cc1	5	5.2*	-2	-6	-2	-4	3
CC1OC(=O)c2cc3ccccc3nc21 (stereo not given)	·	1	-8	-2	7	-3	·
NS(=O)(=O)c1ccc(N/N=C/c2ccccc2C(=O)O)c([N+](=O)[O-])c1	2	4	-10	-9	15	-2	·
Cn1cc(/C=C(\NC(=O)c2ccccc2Cl)C(=O)NCCN2CCOCC2)c2ccccc21	-3	4.8*	-4	-12	5	-7	4
Cc1oc(-c2ccc(Cl)cc2)nc1CN1CCCC(C(=O)N2CCOCC2)C1 (stereo not given)	2	-1	-2	-3	18	-6	·
O=C1NC(=Nc2ccccc2)S/C1=C\c1cccnc1	0	2	-5	-4	0	2	·
COc1ccc(C2=NS(=O)(=O)N(C)C(C(=O)NCc3cccs3)=C2)cc1OC	0	4.7*	-4	-2	-23	·	2
CCC(=O)N/N=C/c1ccc(-c2ccc(Cl)cc2)o1	-1	4.8*	-9	-4	-33	0	4
CCOC(=O)N/N=C\C=C\c1ccc2c(c1)OCO2	-7	7.3*	0	-5	-58	-5	4.7*
